Assay results published in ChEMBL document CHEMBL1177850, “Design, synthesis and antiproliferative activity of styryl lactones related to (+)-goniofufurone” (Eur J Med Chem, 2010).

Assays:
Assay type in all cases: functional, cell-based
K562 = assay: Antiproliferative activity against human K562 cells after 72 hrs by MTT assay; details: K562, 72 h
How it was run: (§1)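 Exponentially growing cells were counted by trypan blue exclusion and seeded at 10^4 cells/well in 96-well plates to keep growth logarithmic. Cells were exposed to compound for 72 h, then read by tetrazolium (MTT) colorimetry. Values are means (SD) of three independent experiments, each in quadruplicate.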

Jurkat = assay: Antiproliferative activity against human Jurkat cells after 72 hrs by MTT assay
How it was run: as §1, with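 “colorimetry. IC50 is the concentration giving 50% growth inhibition versus untreated control.” for “colorimetry.”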

MRC5 = assay: Antiproliferative activity against human MRC5 cells after 72 hrs by MTT assay; details: MRC5, 72 h
How it was run: (§2)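 Seeded at 5 × 10^3 cells/well in 96-well plates after harvesting in exponential growth and trypan blue counting. MRC-5 are normal foetal lung fibroblasts. Exposure was 72 h, with MTT colorimetric read-out. Results are means (SD) of three independent experiments done in quadruplicate.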

HL-60 = assay: Antiproliferative activity against human HL60 cells after 72 hrs by MTT assay; details: HL-60, 72 h
How it was run: as §1, with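 “colorimetry. IC50 is the concentration giving 50% growth inhibition versus untreated control.” for “colorimetry.”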

HeLa = assay: Antiproliferative activity against human HeLa cells after 72 hrs by MTT assay; how it was run: as §2
Raji = assay: Antiproliferative activity against human Raji cells after 72 hrs by MTT assay; how it was run: as §1

Row | SMILES | IC50 (K562) [nM] | IC50 (Jurkat) [nM] | IC50 (MRC5) [nM] | IC50 (HL-60) [nM] | IC50 (HeLa) [nM] | IC50 (Raji) [nM]
1 | O=C1CC[C@@H]([C@@H](O)[C@H](O)[C@H](O)c2ccccc2)O1 | 540 | 2230 | > 100000 | 90 | 2340 | 2210
2 | O=C1C[C@H]2O[C@H]([C@H](OC(=O)c3ccccc3)c3ccccc3)[C@H](O)[C@H]2O1 | 230 | 360 | > 100000 | 120 | 5690 | 1010
3 | O=C1C[C@H]2O[C@H]([C@H](O)c3ccccc3)[C@H](O)[C@H]2O1 | 410 | 32500 | > 100000 | > 100000 | 8320 | 18400
4 | O=C1CC2O[C@H](Cc3ccccc3)C(O)C2O1 (single isomer, unassigned) | 510 | 2520 | > 100000 | 43800 | 4420 | 1030
5 | O=C(/C=C/c1ccccc1)O[C@H](c1ccccc1)[C@H]1O[C@@H]2CC(=O)O[C@@H]2[C@H]1O [(+)-CRASSALACTONE C] | 3560 |  | > 100000 | > 100000 |  | 
